Experiments:
K562 = experiment: Antiproliferative activity against human K562 cells after 72 hrs by MTT assay; type: functional, cell-based; settings: K562, 72 h
Method in brief: (§1)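 Cells preincubated 24 h at 37 °C, 5% CO₂. Compounds added at several concentrations in medium with 0.1% DMSO for 72 h. MTT (5 mg/mL in PBS) then added for 4 h, and optical density read at 490 nm. IC50 taken from dose-response curves; mean ± SD of at least three independent experiments.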

HepG2 = experiment: Antiproliferative activity against human HepG2 cells after 72 hrs by MTT assay; type: functional, cell-based; settings: HepG2, 72 h; method in brief: as §1
KB = experiment: Antiproliferative activity against human KB cells after 72 hrs by MTT assay; type: functional, cell-based; method in brief: as §1
HCT-8 = experiment: Antiproliferative activity against human HCT8 cells after 72 hrs by MTT assay; type: functional, cell-based; settings: HCT-8, 72 h; method in brief: as §1
MDA-MB-231 = experiment: Antiproliferative activity against human MDA-MB-231 cells after 72 hrs by MTT assay; type: functional, cell-based; settings: MDA-MB-231, 72 h; method in brief: as §1
L02 = experiment: Antiproliferative activity against human LO2 cells after 72 hrs by MTT assay; type: cell-based; settings: L02, 72 h; method in brief: as §1
H22 (Mus musculus) [1] = experiment: Antiproliferative activity against mouse H22 cells after 72 hrs by MTT assay; settings: H22, 72 h
K562/VCR = experiment: Antiproliferative activity against human VCR-resistant K562/VCR cells after 72 hrs by MTT assay; type: functional, cell-based; method in brief: as §1
[2] = Drug resistance index, ratio of IC50 for VCR-resistant human K562/VCR cells to IC50 for human K562 cells; type: functional
Bel-7402 = experiment: Antiproliferative activity against human Bel7402 cells after 72 hrs by MTT assay; type: functional, cell-based; settings: Bel-7402, 72 h; method in brief: as §1
[3] = Antiproliferative activity against human ADR-resistant Bel7402/ADR cells after 72 hrs by MTT assay; type: functional; settings: Bel-7402, 72 h; method in brief: as §1
[4] = Drug resistance index, ratio of IC50 for ADR-resistant human Bel7402/ADR cells to IC50 for human Bel7402 cells; type: functional
Method in brief: (§2)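 Resistant and parental sensitive lines exposed to a range of compound concentrations in medium with 0.1% DMSO for 72 h at 37 °C, 5% CO2, after 24 h pre-culture. MTT added for 4 h, absorbance read at 490 nm. IC50 from dose-response curves, at least three independent experiments. DRI = IC50 resistant / IC50 parental.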

A549 = experiment: Antiproliferative activity against human A549 cells after 72 hrs by MTT assay; type: functional, cell-based; settings: A549, 72 h; method in brief: as §1
[5] = Antiproliferative activity against human taxol-resistant HCT8/T cells after 72 hrs by MTT assay; type: functional; settings: HCT-8, 72 h; method in brief: as §1
[6] = Drug resistance index, ratio of IC50 for taxol-resistant human HCT8/T cells to IC50 for human HCT8 cells; type: functional; method in brief: as §2
A549/TR = experiment: Antiproliferative activity against human taxol-resistant A549/TR cells after 72 hrs by MTT assay; type: functional, cell-based; method in brief: as §1
[7] = Drug resistance index, ratio of IC50 for taxol-resistant human A549/TR cells to IC50 for human A549 cells; type: functional; method in brief: as §2
[8] = Toxicity in ICR mouse xenografted with […] cells assessed as body weight loss at 6 mg/kg, iv administered every 2 days for 21 days; type: organism-based; settings: in vivo
Method in brief: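 Five-week-old male ICR mice inoculated subcutaneously in the right flank with 1×10^6 H22 cells. Randomised after one day into groups of eight. Dosed intravenously every 2 days for three weeks. Tumour volume and body weight recorded every 2 days. Tumours then excised and weighed; inhibition (%) = (1 − mean treated tumour weight / mean control tumour weight) × 100.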

H22 (Mus musculus) [9] = experiment: Antitumor activity against mouse H22 cells xenografted in ICR mouse assessed as reduction in tumor weight at 6 mg/kg, iv administered every 2 days for 21 days relative to control; parameters: scale not given: the % may be the effect or the level left
H22 (Mus musculus) [10] = experiment: Antitumor activity against mouse H22 cells xenografted in ICR mouse assessed as reduction in tumor weight at 20 mg/kg/day, iv for 21 days relative to control; parameters: scale not given: the % may be the effect or the level left
Tubulin = Tubulin (Sus scrofa, UniProt P02554+P02550); experiment: Inhibition of porcine brain tubulin polymerization preincubated for 30 mins and measured every 2 mins for 60 mins by spectrophotometric analysis
Tubulin (Sus scrofa) [11] = biological target: T1, Tubulin (Sus scrofa) (UniProt P02554+P02550); experiment: Inhibition of [3H]-colchicine binding to biotinylated porcine tubulin at 1 uM after 2 hrs by SPA relative to control; type: protein assay
Method in brief: (§3)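 Scintillation proximity assay: 0.08 μM [3H]colchicine incubated with biotinylated porcine tubulin (0.5 μg) and test compound for 2 h at 37 °C in 80 mM PIPES pH 6.8, 1 mM EGTA, 10% glycerol, 1 mM MgCl2, 1 mM GTP. Streptavidin SPA beads then added, and bound radioactivity counted by scintillation counter.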

Tubulin (Sus scrofa) [12] = biological target: T1, Tubulin (Sus scrofa); experiment: Inhibition of [3H]-colchicine binding to biotinylated porcine tubulin at 5 uM after 2 hrs by SPA relative to control; type: protein assay; method in brief: as §3

T1 sequence (P02550 whole entry, looked up): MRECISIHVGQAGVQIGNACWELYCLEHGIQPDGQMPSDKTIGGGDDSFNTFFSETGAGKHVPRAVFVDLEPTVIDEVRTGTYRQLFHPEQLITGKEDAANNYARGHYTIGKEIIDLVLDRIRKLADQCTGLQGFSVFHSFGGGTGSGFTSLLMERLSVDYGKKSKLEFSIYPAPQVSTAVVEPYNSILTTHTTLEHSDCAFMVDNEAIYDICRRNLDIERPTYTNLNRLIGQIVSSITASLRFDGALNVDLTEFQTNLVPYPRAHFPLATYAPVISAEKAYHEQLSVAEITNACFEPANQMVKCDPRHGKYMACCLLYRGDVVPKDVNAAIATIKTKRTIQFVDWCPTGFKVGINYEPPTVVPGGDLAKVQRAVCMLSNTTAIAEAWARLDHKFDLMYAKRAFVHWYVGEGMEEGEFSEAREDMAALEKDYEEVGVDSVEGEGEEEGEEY
T1 sequence (P02554 whole entry, looked up): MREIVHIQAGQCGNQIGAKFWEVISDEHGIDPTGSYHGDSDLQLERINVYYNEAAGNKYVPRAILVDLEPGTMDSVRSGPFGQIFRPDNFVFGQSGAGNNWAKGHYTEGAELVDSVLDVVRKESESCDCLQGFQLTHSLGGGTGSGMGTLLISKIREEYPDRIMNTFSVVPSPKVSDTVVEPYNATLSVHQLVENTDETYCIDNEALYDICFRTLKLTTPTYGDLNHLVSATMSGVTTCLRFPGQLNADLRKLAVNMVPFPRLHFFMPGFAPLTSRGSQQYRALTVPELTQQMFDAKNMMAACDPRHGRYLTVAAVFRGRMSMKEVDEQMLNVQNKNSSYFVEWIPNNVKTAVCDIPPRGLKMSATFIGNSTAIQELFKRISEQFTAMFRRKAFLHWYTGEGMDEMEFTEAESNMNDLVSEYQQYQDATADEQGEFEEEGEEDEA

`C=C(c1ccc2c(ccn2C)c1)c1cc(OC)nc2ccccc12` showed an IC50 (K562) of 46 nM, an IC50 (HepG2) of 53 nM and an IC50 (KB) of 84 nM. The IC50 (HCT-8) was 103 nM, the IC50 (MDA-MB-231) was 112 nM and the IC50 (L02) was 197 nM. The IC50 (H22 (Mus musculus) [1]) was 105 nM.
Compound `COc1ccc2c(ccn2-c2cc(C)nc3ccccc23)c1` has an IC50 (K562) greater than 1000 nM.
With `CC[C@]1(O)C[C@H]2CN(CCc3c([nH]c4ccccc34)[C@@](C(=O)OC)(c3cc4c(cc3OC)N(C=O)[C@H]3[C@@](O)(C(=O)OC)[C@H](OC(C)=O)[C@]5(CC)C=CCN6CC[C@]43[C@@H]65)C2)C1` [VINCRISTINE] the IC50 (K562) was 21 nM, the IC50 (K562/VCR) was 5060 nM and the “Ratio IC50” value [2] was 241.
`C=C(c1cc(C)nc2ccccc12)c1cccc2c1ccn2C` gave an IC50 (K562) greater than 1000 nM.
`Cc1cc(C(C)c2ccc3c(ccn3C)c2)c2ccccc2n1` (centres undefined) gave an IC50 (K562) of 37 nM, an IC50 (HepG2) of 101 nM and an IC50 (KB) of 109 nM. The IC50 (HCT-8) was 96 nM, the IC50 (MDA-MB-231) was 103 nM and the IC50 (L02) was 214 nM. The IC50 (H22 (Mus musculus) [1]) was 120 nM.
In the case of `C=C(c1cc(C)nc2ccccc12)c1cn(C)c2cc(OC)ccc12`, the IC50 (K562) is reported as 106 nM.
With `COc1cccc2c1C(=O)c1c(O)c3c(c(O)c1C2=O)C[C@@](O)(C(=O)CO)C[C@@H]3O[C@H]1C[C@H](N)[C@H](O)[C@H](C)O1.Cl` [DOXORUBICIN HYDROCHLORIDE] the IC50 (Bel-7402) was 274 nM, the IC50 [3] was 1730 nM and the “Ratio IC50” value [4] was 6.3.
With `C=C(c1ccc2c(ccn2C)c1)c1cc(C(N)=O)nc2ccccc12` the IC50 (K562) was 282 nM.
`CC(=O)O[C@H]1C(=O)[C@@]2(C)[C@H]([C@H](OC(=O)c3ccccc3)[C@]3(O)C[C@H](OC(=O)[C@H](O)[C@@H](NC(=O)c4ccccc4)c4ccccc4)C(C)=C1C3(C)C)[C@]1(OC(C)=O)CO[C@@H]1C[C@@H]2O` [PACLITAXEL] gave an IC50 (HCT-8) of 28 nM, an IC50 (A549) of 18 nM and an IC50 [5] of 2590 nM. The “Ratio IC50” value [6] was 92.5, the IC50 (A549/TR) was 1830 nM and the “Ratio IC50” value [7] was 101.6. For the same compound, the Activity [8] was “Toxic” and the Activity (H22 (Mus musculus) [9]) was 72.7%.
In the case of `C=C(c1ccc2c(ccn2C(=O)OC(C)(C)C)c1)c1cc(C)nc2ccccc12`, the IC50 (K562) is reported as greater than 1000 nM.
`COc1ccc2c(ccn2C(=O)c2cc(C)nc3ccccc23)c1` gave an IC50 (K562) greater than 1000 nM.
For `C=C(c1ccc2c(ccn2CF)c1)c1cc(C)nc2ccccc12`, the IC50 (K562) was 153 nM.
Work on `COc1ccc2c(C(C)c3cc(C)nc4ccccc34)c[nH]c2c1` (centres undefined) yielded an IC50 (K562) greater than 1000 nM.
With `COc1ccc2c(ccn2C(=O)c2cc(C)nc3ccccc23)c1N` the IC50 (K562) was 289 nM.
With `C=C(c1cc(C)nc2ccccc12)c1cccc2[nH]ccc12` the IC50 (K562) was greater than 1000 nM.
Work on `C=C(c1ccc2[nH]ccc2c1)c1cc(C)nc2ccccc12` yielded an IC50 (K562) of 121 nM, an IC50 (HepG2) of 377 nM and an IC50 (KB) of 372 nM. The IC50 (HCT-8) was 403 nM, the IC50 (MDA-MB-231) was 204 nM and the IC50 (L02) was 881 nM. It also gave an IC50 (H22 (Mus musculus) [1]) of 184 nM.
`Cc1cc(C(C)c2cccc3c2ccn3C)c2ccccc2n1` (centres undefined) showed an IC50 (K562) greater than 1000 nM.
`C=C(c1ccc2c(ccn2C)c1)c1cc(C(F)(F)F)nc2ccccc12` gave an IC50 (K562) of 446 nM.
With `C=C(c1ccc2c(ccn2C)c1)c1cc(NC)nc2ccccc12` the IC50 (K562) was 5 nM, the IC50 (HepG2) was 20 nM and the IC50 (KB) was 8 nM. It also gave an IC50 (HCT-8) of 10 nM, an IC50 (MDA-MB-231) of 27 nM and an IC50 (L02) of 85 nM. The IC50 (H22 (Mus musculus) [1]) was 25 nM.
In the case of `COc1ccc(/C=C\c2cc(OC)c(OC)c(OC)c2)cc1OP(=O)([O-])[O-].[Na+].[Na+]` [FOSBRETABULIN DISODIUM], the Activity (H22 (Mus musculus) [10]) is reported as 62.7%.
`C=C(c1ccc2c(ccn2C)c1)c1cc(C)nc2ccccc12` gave an IC50 (Tubulin) of 2540 nM, an inhibition (Tubulin (Sus scrofa) [11]) of 78.4% and an inhibition (Tubulin (Sus scrofa) [12]) of 89.4%.
`C=C(c1ccc2c(ccn2C)c1)c1cc(CO)nc2ccccc12` showed an IC50 (K562) of 123 nM.
Work on `C=C(c1ccc2c(ccn2C(C)=O)c1)c1cc(C)nc2ccccc12` yielded an IC50 (K562) of 179 nM.
`C=C(c1ccc2c(ccn2C)c1)c1ccnc2ccccc12` gave an IC50 (K562) of 90 nM.
`C=C(c1ccc2c(ccn2C)c1)c1cc(N(C)C)nc2ccccc12` gave an IC50 (K562) of 171 nM.
For `C=C(c1ccc2c(ccn2C)c1)c1cc(C=O)nc2ccccc12`, the IC50 (K562) was 94 nM.
Compound `COc1ccc2c(ccn2-c2cc(C)nc3ccccc23)c1N` has an IC50 (K562) of 79 nM.
With `C=C(c1cc(C)nc2ccccc12)c1c[nH]c2cc(OC)ccc12` the IC50 (K562) was greater than 1000 nM.
`C=C(c1ccc2c(ccn2CC)c1)c1cc(C)nc2ccccc12` gave an IC50 (K562) of 31 nM.
With `COc1ccc(/C=C\c2cc(OC)c(OC)c(OC)c2)cc1O` [COMBRETASTATIN A4] the IC50 (K562) was 7 nM, the IC50 (HepG2) was 9 nM and the IC50 (HCT-8) was 11 nM. The IC50 (MDA-MB-231) was 11 nM, the IC50 (L02) was 46 nM and the IC50 (A549) was 9 nM. For the same compound, the IC50 (Bel-7402) was 11 nM, the IC50 [5] was 87 nM and the IC50 (A549/TR) was 175 nM. For the same compound, the IC50 (K562/VCR) was 57 nM, the IC50 [3] was 58 nM and the IC50 (H22 (Mus musculus) [1]) was 10 nM. The Activity (H22 (Mus musculus) [10]) was 51%.
